According to ChEMBL document CHEMBL1165943, “Design and synthesis of new anticancer pyrimidines with multiple-kinase inhibitory effect” (Bioorg Med Chem, 2010):
Calls of active or inactive are those of the source. The rule behind the calls is not given here.

Columns and labels:
MDA-MB-435 [1] = experiment: Cytotoxicity against human MDA-MB-435 cells assessed as cell growth at 10 uM after 48 hrs by sulforhodamine B assay; type: functional; details: MDA-MB-435, 48 h, read-out: Activity
MDA-MB-435 [2] = experiment: Cytotoxicity against human MDA-MB-435 cells assessed as cell growth at 1 uM after 48 hrs by sulforhodamine B assay; type: functional; details: MDA-MB-435, 48 h, read-out: Activity
SK-MEL-5 [3] = experiment: Cytotoxicity against human SK-MEL-5 cells assessed as cell growth at 100 nM after 48 hrs by sulforhodamine B assay; type: functional; details: SK-MEL-5, 48 h, read-out: Activity
COLO 205 [4] = experiment: Growth inhibition of human COLO205 cells after 48 hrs by sulforhodamine B assay; type: functional, cell-based; details: COLO 205, 48 h; for CC50: read-out: LC50 (the source's name)
Summary of the method: (§1)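 Five-dose SRB assay. Cells in RPMI 1640 with 5% FBS and 2 mM L-glutamine were seeded at 5,000–40,000 cells/well, with a TCA-fixed time-zero plate (Tz) taken at 24 h. Compound stocks were in DMSO, serially diluted 10-fold or ½-log to five concentrations, and incubated 48 h at 37 °C. Plates were stained with SRB and read at 515 nm. IC₅₀ was taken where [(Ti−Tz)/(C−Tz)]×100 = 50.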

HL-60(TB) [5] = experiment: Cytotoxicity against human HL-60(TB) cells assessed as cell growth at 0.01 uM after 48 hrs by sulforhodamine B assay; type: functional; details: HL-60, 48 h, read-out: Activity
Summary of the method: (§2)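 Five-concentration HL-60(TB) test in RPMI 1640 with 5% FBS and 2 mM L-glutamine. Cells are plated at 5,000–40,000/well and a TCA-fixed time-zero plate is read at drug addition after 24 h. Drug is dissolved in DMSO and given as five 10-fold or ½log dilutions for 48 h at 37 °C, 5% CO2. Settled cells are fixed with TCA, stained with SRB and read at 515 nm.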

CAKI-1 = experiment: Cytotoxicity against human Caki1 cells assessed as cell growth at 0.001 uM after 48 hrs by sulforhodamine B assay; type: functional; details: CAKI-1, 48 h, read-out: Activity
Summary of the method: (§3)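 Cells grown in RPMI 1640 with 5% FBS and 2 mM L-glutamine, seeded at 5,000–40,000 cells/well by doubling time. Time-zero plates TCA-fixed after 24 h. Five concentrations (10-fold or half-log dilutions from DMSO stock) added; 48 h at 37 °C, 5% CO2. Cold TCA fixation (final 10%, 60 min, 4 °C), 0.4% SRB stain, dye solubilized in 10 mM trizma base, A515.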

MDA-MB-231 = experiment: Cytotoxicity against human MDA-MB-231 cells assessed as cell growth at 1 uM after 48 hrs by sulforhodamine B assay; type: functional; details: MDA-MB-231, 48 h, read-out: Activity
UACC-62 = experiment: Cytotoxicity against human UACC62 cells assessed as cell growth at 1 uM after 48 hrs by sulforhodamine B assay; type: functional; details: UACC-62, 48 h, read-out: Activity
786-0 = experiment: Growth inhibition of human 786-0 cells after 48 hrs by sulforhodamine B assay; type: functional, cell-based; details: 786-0, 48 h; summary of the method: as §1
OVCAR-4 [6] = experiment: Cytotoxicity against human OVCAR4 cells assessed as cell growth at 0.01 uM after 48 hrs by sulforhodamine B assay; type: functional; details: OVCAR-4, 48 h, read-out: Activity
SF-539 = experiment: Cytotoxicity against human SF539 cells assessed as cell growth at 1 uM after 48 hrs by sulforhodamine B assay; type: functional; details: SF-539, 48 h, read-out: Activity
OVCAR-4 [7] = experiment: Cytotoxicity against human OVCAR4 cells assessed as cell growth at 0.001 uM after 48 hrs by sulforhodamine B assay; type: functional; details: OVCAR-4, 48 h, read-out: Activity
COLO 205 [8] = experiment: Cytotoxicity against human COLO205 cells assessed as cell growth at 0.01 uM after 48 hrs by sulforhodamine B assay; type: functional; details: COLO 205, 48 h, read-out: Activity; summary of the method: as §3
ACHN = experiment: Cytotoxicity against human ACHN cells assessed as cell growth at 0.01 uM after 48 hrs by sulforhodamine B assay; type: functional; details: read-out: Activity; summary of the method: as §3
EKVX = experiment: Cytotoxicity against human EKVX cells assessed as cell growth at 1 uM after 48 hrs by sulforhodamine B assay; type: functional; details: read-out: Activity
NCI-H23 = experiment: Growth inhibition of human NCI-H23 cells after 48 hrs by sulforhodamine B assay; type: functional, cell-based; details: NCI-H23, 48 h; for CC50: read-out: LC50 (the source's name)
Summary of the method: (§4)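 Cells grown in RPMI 1640 with 5% FBS and 2 mM L-glutamine, seeded at 5,000–40,000 cells/well according to doubling time. After 24 h, time-zero plates are TCA-fixed. Five concentrations (10-fold or ½log dilutions, DMSO stocks) are applied for 48 h at 37 °C, 5% CO₂. Cells are TCA-fixed, SRB-stained and read at 515 nm. IC₅₀ is taken from [(Ti−Tz)/(C−Tz)]×100 = 50.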

MDA-MB-468 = experiment: Cytotoxicity against human MDA-MB-468 cells assessed as cell growth at 1 uM after 48 hrs by sulforhodamine B assay; type: functional; details: MDA-MB-468, 48 h, read-out: Activity
SN12C = experiment: Cytotoxicity against human SN12C cells assessed as cell growth at 100 nM after 48 hrs by sulforhodamine B assay; type: functional; details: read-out: Activity
SF-268 = experiment: Cytotoxicity against human SF268 cells assessed as cell growth at 100 nM after 48 hrs by sulforhodamine B assay; type: functional; details: SF-268, 48 h, read-out: Activity
RXF 393 = experiment: Growth inhibition of human RXF393 cells after 48 hrs by sulforhodamine B assay; type: functional, cell-based; summary of the method: as §4
NCI-H460 = experiment: Cytotoxicity against human NCI-H460 cells assessed as cell growth at 1 uM after 48 hrs by sulforhodamine B assay; type: functional; details: NCI-H460, 48 h, read-out: Activity
SK-MEL-2 = experiment: Cytotoxicity against human SK-MEL-2 cells assessed as cell growth at 10 uM after 48 hrs by sulforhodamine B assay; type: functional; details: SK-MEL-2, 48 h, read-out: Activity
SK-MEL-5 [9] = experiment: Cytotoxicity against human SK-MEL-5 cells assessed as cell growth at 0.001 uM after 48 hrs by sulforhodamine B assay; type: functional; details: SK-MEL-5, 48 h, read-out: Activity
HT-29 = experiment: Cytotoxicity against human HT-29 cells assessed as cell growth at 1 uM after 48 hrs by sulforhodamine B assay; type: functional; details: HT-29, 48 h, read-out: Activity
MOLT-4 = experiment: Cytotoxicity against human MOLT4 cells assessed as cell growth at 10 uM after 48 hrs by sulforhodamine B assay; type: functional; details: MOLT-4, 48 h, read-out: Activity
OVCAR-4 [10] = experiment: Growth inhibition of human OVCAR4 cells after 48 hrs by sulforhodamine B assay; type: functional, cell-based; details: for CC50: read-out: LC50 (the source's name); summary of the method: as §4
HL-60(TB) [11] = experiment: Cytotoxicity against human HL-60(TB) cells assessed as cell growth at 100 nM after 48 hrs by sulforhodamine B assay; type: functional; details: HL-60, 48 h, read-out: Activity; summary of the method: as §2

CC(=O)c1ccccc1-c1ccc(-c2ccnc(NC(=O)Nc3cc(N4CCOCC4)cc(C(F)(F)F)c3)n2)cn1
growth at 10 µM (MDA-MB-435 [1]): 91%
growth at 1 µM (MDA-MB-435 [2]): 71%
growth at 0.1 µM (SK-MEL-5 [3]): 84%
GI50 (COLO 205 [4]): > 63.2 µM
IC50 (COLO 205 [4]): > 100 µM
TGI (COLO 205 [4]): > 100 µM
CC50 (COLO 205 [4]): > 100 µM
growth at 0.01 µM (HL-60(TB) [5]): 87%
growth at 0.001 µM (CAKI-1): 97%
growth at 1 µM (MDA-MB-231): 35%
growth at 1 µM (UACC-62): 73%
GI50 (786-0): 9.42 µM
IC50 (786-0): 13 µM
LC50 (50% lethal concentration) (786-0): > 100 µM
TGI (786-0): > 100 µM
growth at 0.01 µM (OVCAR-4 [6]): 108%
growth at 1 µM (SF-539): 45%
growth at 0.001 µM (OVCAR-4 [7]): 110%
growth at 0.01 µM (COLO 205 [8]): 114%
growth at 0.01 µM (ACHN): 99%
growth at 1 µM (EKVX): 63%
GI50 (NCI-H23): 2950 nM
IC50 (NCI-H23): > 100000 nM
TGI (NCI-H23): > 100 µM
CC50 (NCI-H23): > 100 µM
growth at 1 µM (MDA-MB-468): 109%
growth at 0.1 µM (SN12C): 83%
growth at 0.1 µM (SF-268): 90%
LC50 (RXF 393): inactive
GI50 (RXF 393; Homo sapiens, RXF 393, 48 h): > 100 µM
TGI (RXF 393; Homo sapiens, RXF 393, 48 h): 3.5 µM
IC50 (RXF 393; Homo sapiens, RXF 393, 48 h, read-out: IC50): 1270 nM
growth at 1 µM (NCI-H460): 61%
growth at 10 µM (SK-MEL-2): -9%
growth at 0.001 µM (SK-MEL-5 [9]): 99%
growth at 1 µM (HT-29): 76%
growth at 10 µM (MOLT-4): 101%
TGI (OVCAR-4 [10]; Homo sapiens, OVCAR-4, 48 h): > 100 µM
CC50 (OVCAR-4 [10]; Homo sapiens, OVCAR-4, 48 h): > 100 µM
IC50 (OVCAR-4 [10]; ovcar-4): Not Active
growth at 0.1 µM (HL-60(TB) [11]): 73%

CC(=O)Nc1cccc(-c2ccc(-c3ccnc(NC(=O)Nc4cc(C(F)(F)F)cc(C(F)(F)F)c4)n3)cn2)c1.Cl
growth at 10 µM (MDA-MB-435 [1]): -27%
growth at 1 µM (MDA-MB-435 [2]): -18%
growth at 0.1 µM (SK-MEL-5 [3]): 73%
GI50 (COLO 205 [4]): 11 µM
IC50 (COLO 205 [4]): 11 µM
TGI (COLO 205 [4]): > 100 µM
CC50 (COLO 205 [4]): > 100 µM
growth at 0.01 µM (HL-60(TB) [5]): 90%
growth at 0.001 µM (CAKI-1): 108%
growth at 1 µM (MDA-MB-231): 30%
growth at 1 µM (UACC-62): 12%
GI50 (786-0): 3.66 µM
IC50 (786-0): 3.66 µM
LC50 (50% lethal concentration) (786-0): 39.9 µM
TGI (786-0): 15.9 µM
growth at 0.01 µM (OVCAR-4 [6]): 78%
growth at 1 µM (SF-539): 37%
growth at 0.001 µM (OVCAR-4 [7]): 32%
growth at 0.01 µM (COLO 205 [8]): 100%
growth at 0.01 µM (ACHN): 90%
growth at 1 µM (EKVX): -20%
GI50 (NCI-H23): 2240 nM
IC50 (NCI-H23): 2240 nM
TGI (NCI-H23): 6.94 µM
CC50 (NCI-H23): 43.8 µM
growth at 1 µM (MDA-MB-468): -79%
growth at 0.1 µM (SN12C): 86%
growth at 0.1 µM (SF-268): 93%
LC50 (RXF 393): inactive
TGI (RXF 393): inactive
IC50 (RXF 393; rxf 393): Not Active
growth at 1 µM (NCI-H460): -14%
growth at 10 µM (SK-MEL-2): -83%
growth at 0.001 µM (SK-MEL-5 [9]): 96%
growth at 1 µM (HT-29): -6%
growth at 10 µM (MOLT-4): 11%
GI50 (OVCAR-4 [10]; Homo sapiens, OVCAR-4, 48 h): 1570 nM
TGI (OVCAR-4 [10]; Homo sapiens, OVCAR-4, 48 h): 11.1 µM
IC50 (OVCAR-4 [10]; Homo sapiens, OVCAR-4, 48 h, read-out: IC50): 1570 nM
CC50 (OVCAR-4 [10]; Homo sapiens, OVCAR-4, 48 h): 39 µM
growth at 0.1 µM (HL-60(TB) [11]): 80%
